The text below walks through data of ChEMBL document CHEMBL1129428 (J Med Chem, 1996).

The structures appear in SMILES notation.

The subject of data set [1] is Mus musculus. Put plainly: Anticonvulsant activity after intraperitoneal injection into mice by using MES screen test after 0.5 hr. It counts as functional.
Data set [2] concerns Mus musculus. In words: Anticonvulsant activity after intraperitoneal injection into mice measured in a maximal electroshock scree (MES) screen. It counts as functional.
Data set [3] relates to Mus musculus. In words: Anticonvulsant activity after intraperitoneal injection into mice by using scPTZ screen test after 4 hr. It counts as functional.
In data set [4] the test system is Mus musculus. Put plainly: Compound was tested for toxicity after intraperitoneal injection into mice by using toxicity screen test after 4 hr. The settings on record: in vivo, ip. The format is organism-based. The method, boiled down: (§1)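 Mice injected intraperitoneally at 30, 100 and 300 mg/kg and examined 0.5 and 4 h afterwards. Each entry is the minimum dose giving activity (MES protection, scPTZ protection, or rotorod failure for neurotoxicity) in half or more of the mice. Activity is called absent if nothing occurs at 300 mg/kg.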

In data set [5] the test system is Mus musculus. In words: Toxicity after intraperitoneal injection into mice by using toxicity screen test after 0.5 hr. It counts as organism-based. The settings on record: in vivo, ip. Put shortly: as §1
The test system of data set [6] is Rattus norvegicus. Put plainly: Compound was tested for anticonvulsant activity after Oral Administration into Rats by using MES screen test after 4h,dose 12.5 mg/kg; number of rats out of four which were protected. The format is functional. Put shortly: (§2)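 Rats received the compound orally. […] Rats were tested in the MES screen at 0.25, 0.5, 1, 2 and 4 h. Each value is the number of rats protected out of 4. The test followed NINDS procedures.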

The test system of data set [7] is Rattus norvegicus. Put plainly: Compound was tested for anticonvulsant activity after Oral Administration into Rats by using MES screen test after 0.25h,dose 12.5 mg/kg; number of rats out of four which were protected. The format is functional. The method, boiled down:
as §2

Data set [8] deals with Rattus norvegicus. Put plainly: Anticonvulsant activity after oral administration into rats. The format is functional. Set-up: concentration or dose not given beside the values.
Data set [9] concerns Rattus norvegicus. In words: Compound was tested for anticonvulsant activity after Oral Administration into Rats by using MES screen test after 1h,dose 12.5 mg/kg; number of rats out of four which were protected. It counts as functional. The method, boiled down:
as §2

The test system of data set [10] is Rattus norvegicus. In words: Compound was tested for anticonvulsant activity after Oral Administration into Rats by using MES screen test after 2h,dose 12.5 mg/kg; number of rats out of four which were protected. It counts as functional. The method, boiled down:
as §2

Data set [11] has as its system Mus musculus. In words: Anticonvulsant activity after intraperitoneal injection into mice by using scPTZ screen after 0.5 hr. The format is functional.
In data set [12] the test system is Rattus norvegicus. Put plainly: Compound was tested for anticonvulsant activity after Oral Administration into Rats by using MES screen test after 0.25h,dose 12.5 mg/kg; No activity was demonstarted. Set-up: dose 12.5 mg/kg. It counts as functional, organism-based. Put shortly:
as §2

Data set [13] has as its system Rattus norvegicus. Put plainly: Compound was tested for anticonvulsant activity after Oral Administration into Rats by using MES screen test after 4h,dose 50 mg/kg; number of rats out of four which were protected. It counts as functional. The method, boiled down:
as §2

Data set [14] relates to Rattus norvegicus. Put plainly: Compound was tested for anticonvulsant activity after Oral Administration into Rats by using MES screen test after 2h,dose 50 mg/kg; number of rats out of four which were protected. The format is functional. The method, boiled down: as §2
For data set [15], the system named is Rattus norvegicus. Put plainly: Compound was tested for anticonvulsant activity after Oral Administration into Rats by using MES screen test after 0.25h,dose 50 mg/kg; number of rats out of four which were protected. The format is functional. Put shortly: as §2
For data set [16], the system named is Rattus norvegicus. Put plainly: Compound was tested for anticonvulsant activity after Oral Administration into Rats by using MES screen test after 0.5h,dose 50 mg/kg; number of rats out of four which were protected. It counts as functional. Put shortly:
as §2

Data set [17] has as its system Rattus norvegicus. In words: Compound was tested for anticonvulsant activity after Oral Administration into Rats by using MES screen test after 1h,dose 50 mg/kg; number of rats out of four which were protected. It counts as functional. The method, boiled down:
as §2

With `O=CN/N=C/c1ccc(Oc2ccc(F)cc2)cc1`, the Dose in the data set on Mus musculus [1], with Mus musculus [2], in the data set with Mus musculus [3] and in the data set with Mus musculus [4] was 300 mg/kg each time.
In the case of `CCCc1ccccc1Oc1ccc(/C=N/NC(N)=O)cc1`, the values for the Dose in the data set with Mus musculus [1], with Mus musculus [2] and in the data set on Mus musculus [5] were 100 mg/kg, 30 mg/kg and 300 mg/kg, respectively. Further, the Activity with Rattus norvegicus [6] turned out to be 4; in the data set on Rattus norvegicus [7], 3; in the data set on Rattus norvegicus [8] it was 3; in the data set with Rattus norvegicus [9], 4; in the data set with Rattus norvegicus [10], 4.
Take `C/C(=N/NC(N)=O)c1ccccc1Oc1ccccc1`: the Dose with Mus musculus [1], with Mus musculus [11] and with Mus musculus [5] was 300 mg/kg each time.
For the compound `Cc1cc(Oc2ccc(/C=N/NC(N)=O)cc2)ccc1Cl`, the Dose in the data set on Mus musculus [1] came out at 30 mg/kg; in the data set on Mus musculus [2], 30 mg/kg; with Mus musculus [11], 300 mg/kg; in the data set on Mus musculus [5], 300 mg/kg; in the data set on Mus musculus [4] it was 100 mg/kg. Also, the Activity in the data set with Rattus norvegicus [6] is listed as 4; with Rattus norvegicus [7] it was 1; with Rattus norvegicus [8] it was 4; in the data set on Rattus norvegicus [9], 4; with Rattus norvegicus [10], 4.
Consider `N=C(S)N/N=C/c1ccc(Sc2ccc(F)cc2)cc1`, for which the Dose in the data set with Mus musculus [1], with Mus musculus [2], in the data set with Mus musculus [11], with Mus musculus [3] and in the data set with Mus musculus [4] was 100 mg/kg throughout. Moreover, the Activity result was “No activity” in the data set on Rattus norvegicus [12]; 1 in the data set on Rattus norvegicus [6]; 1 in the data set on Rattus norvegicus [8]; 2 in the data set with Rattus norvegicus [9]; 1 with Rattus norvegicus [10].
In the case of `NC(=O)N/N=C\c1ccc(S(=O)(=O)c2ccccc2)cc1`, the Dose in the data set on Mus musculus [2] is 300 mg/kg.
As for `Cc1ccc(Oc2ccc(/C=N/NC(N)=O)cc2)cc1C`, the Dose in the data set on Mus musculus [1] came to 100 mg/kg; in the data set on Mus musculus [2], 30 mg/kg; in the data set on Mus musculus [11], 300 mg/kg; in the data set on Mus musculus [4], 300 mg/kg. The Activity result with Rattus norvegicus [12] was “No activity”; with Rattus norvegicus [6], 4; in the data set on Rattus norvegicus [8], 2; with Rattus norvegicus [9], 4; in the data set with Rattus norvegicus [10], 4.
In the case of `NC(=O)N/N=C/c1ccc(Oc2ccc(F)cc2Br)cc1`, the Dose in the data set with Mus musculus [1] was 100 mg/kg; in the data set with Mus musculus [2], 100 mg/kg; in the data set with Mus musculus [11], 300 mg/kg; in the data set on Mus musculus [5] it was 300 mg/kg; with Mus musculus [4], 300 mg/kg. Moreover, the Activity with Rattus norvegicus [13], in the data set with Rattus norvegicus [14], with Rattus norvegicus [15], in the data set on Rattus norvegicus [16] and in the data set on Rattus norvegicus [17] was 4 each time.
Take `Cc1cc(Oc2ccc(/C=N/NC(N)=O)cc2)ccc1F`: the Dose in the data set with Mus musculus [1] was 30 mg/kg; in the data set on Mus musculus [2], 30 mg/kg; in the data set on Mus musculus [5], 300 mg/kg. The Activity with Rattus norvegicus [6] is listed as 4; in the data set on Rattus norvegicus [7], 2; with Rattus norvegicus [8], 4; with Rattus norvegicus [9], 4; with Rattus norvegicus [10], 4.
`NC(=O)N/N=C/c1ccc(Oc2ccc(I)cc2)cc1`: the Dose in the data set on Mus musculus [1] is 30 mg/kg; in the data set with Mus musculus [2], 30 mg/kg; in the data set with Mus musculus [11] it was 100 mg/kg; in the data set on Mus musculus [3] it was 300 mg/kg; with Mus musculus [5] it was 300 mg/kg; with Mus musculus [4], 100 mg/kg. In addition, the Activity with Rattus norvegicus [13] is listed as 4; in the data set on Rattus norvegicus [14] it was 4; with Rattus norvegicus [15], 3; in the data set on Rattus norvegicus [16], 4; in the data set with Rattus norvegicus [17], 4.
With `CCCCCCCCc1ccc(Oc2ccc(/C=N/NC(N)=O)cc2)cc1`, in the data set on Mus musculus [2], the Dose was found to be 300 mg/kg.
Take `Cc1cc(I)ccc1Oc1ccc(/C=N/NC(N)=O)cc1`: the Dose with Mus musculus [1] stood at 30 mg/kg; with Mus musculus [2], 30 mg/kg; with Mus musculus [5], 300 mg/kg; with Mus musculus [4] it was 100 mg/kg. In addition, the Activity in the data set with Rattus norvegicus [6] is 4; with Rattus norvegicus [7], 2; in the data set with Rattus norvegicus [8], 4; with Rattus norvegicus [9], 4; in the data set with Rattus norvegicus [10], 4.
For the compound `CC/C(=N/NC(N)=O)c1ccccc1Oc1ccc(Cl)cc1`, the Dose in the data set on Mus musculus [1] and with Mus musculus [2] was 300 mg/kg throughout.
In the case of `NC(=O)N/N=C/c1ccc(Oc2ccc(F)cc2F)cc1`, the Dose in the data set on Mus musculus [1] was determined as 30 mg/kg; in the data set on Mus musculus [2], 30 mg/kg; with Mus musculus [11], 100 mg/kg. Besides, the Activity in the data set with Rattus norvegicus [13] amounted to 4; in the data set on Rattus norvegicus [14], 4; in the data set on Rattus norvegicus [15], 3; in the data set with Rattus norvegicus [16], 4; in the data set with Rattus norvegicus [17], 4.
For the compound `C/C(=N/NC(N)=O)c1ccccc1Oc1ccc(Br)cc1`, the Dose in the data set with Mus musculus [5] is 300 mg/kg.
For `CC/C(=N/NC(N)=O)c1ccccc1Oc1ccc(Br)cc1`, in the data set on Mus musculus [4], the Dose was determined as 300 mg/kg.
With `C/C(=N/NC(N)=O)c1ccccc1Oc1ccc(Cl)cc1`, the Dose in the data set on Mus musculus [1], in the data set with Mus musculus [2], with Mus musculus [11], in the data set with Mus musculus [3], in the data set on Mus musculus [5] and in the data set with Mus musculus [4] was 300 mg/kg throughout.
For `Cc1cc(Cl)ccc1Oc1ccc(/C=N/NC(N)=O)cc1`, the Dose was found to be 30 mg/kg with Mus musculus [1]; 30 mg/kg in the data set with Mus musculus [2]; 30 mg/kg with Mus musculus [11]; 30 mg/kg with Mus musculus [3]; 300 mg/kg in the data set with Mus musculus [5]; 100 mg/kg with Mus musculus [4]. In addition, the Activity result with Rattus norvegicus [12] was “No activity”; with Rattus norvegicus [6] it was 4; in the data set on Rattus norvegicus [8] it was 3; in the data set on Rattus norvegicus [9] it was 4; with Rattus norvegicus [10] it was 4.
In the case of `NC(=O)N/N=C/c1ccc(Oc2ccccc2Cl)cc1`, the Dose was found to be 30 mg/kg with Mus musculus [1]; 30 mg/kg in the data set on Mus musculus [2]; 100 mg/kg with Mus musculus [11]; 300 mg/kg in the data set on Mus musculus [3]; 300 mg/kg in the data set with Mus musculus [5]. Moreover, the Activity with Rattus norvegicus [13] turned out to be 4; in the data set with Rattus norvegicus [14], 4; with Rattus norvegicus [15] it was 3; in the data set with Rattus norvegicus [16] it was 4; with Rattus norvegicus [17], 4.
Consider `NC(=O)N/N=C/c1ccc(Oc2ccc(Cl)cc2)cc1`, for which the Dose with Mus musculus [1] came out at 30 mg/kg; in the data set on Mus musculus [2], 30 mg/kg; in the data set on Mus musculus [11] it was 30 mg/kg; with Mus musculus [5] it was 300 mg/kg; in the data set on Mus musculus [4] it was 30 mg/kg. The Activity in the data set on Rattus norvegicus [13], in the data set with Rattus norvegicus [14], in the data set on Rattus norvegicus [15], in the data set with Rattus norvegicus [16] and in the data set with Rattus norvegicus [17] was 4 in each case.
`N=C(S)N/N=C/c1ccc(Oc2ccc(F)cc2)cc1`: the Dose was 30 mg/kg in the data set on Mus musculus [1]; 30 mg/kg in the data set with Mus musculus [2]; 30 mg/kg with Mus musculus [11]; 30 mg/kg with Mus musculus [3]; 100 mg/kg in the data set on Mus musculus [5]; 30 mg/kg with Mus musculus [4]. Besides, the Activity result was “No activity” with Rattus norvegicus [12]; 1 with Rattus norvegicus [6]; 2 in the data set with Rattus norvegicus [8]; 2 in the data set on Rattus norvegicus [9]; 3 in the data set with Rattus norvegicus [10].
For `NC(=O)C(=O)N/N=C/c1ccc(Oc2ccc(F)cc2)cc1`, the Dose with Mus musculus [5] and in the data set with Mus musculus [4] was 300 mg/kg each time.
`CCCCCCCOc1ccc(Oc2ccc(/C=N/NC(N)=O)cc2)cc1` gave a Dose in the data set on Mus musculus [5] of 300 mg/kg.
`NC(=O)N/N=C\c1ccc(Oc2cccc(F)c2)cc1`: the Dose in the data set with Mus musculus [1] was 30 mg/kg; in the data set with Mus musculus [2], 300 mg/kg; in the data set with Mus musculus [11] it was 100 mg/kg; with Mus musculus [5], 300 mg/kg; in the data set on Mus musculus [4] it was 300 mg/kg. Moreover, the Activity with Rattus norvegicus [13], in the data set on Rattus norvegicus [14], in the data set on Rattus norvegicus [15], in the data set on Rattus norvegicus [16] and in the data set on Rattus norvegicus [17] was 4 each time.
